The values that follow come from ChEMBL document CHEMBL1156209, “Hybrid ortho/allosteric ligands for the adenosine A(1) receptor” (J Med Chem, 2010).

Test [1] has as its target T1, Adenosine receptor A1 (Homo sapiens, UniProt P30542).
T1 sequence (P30542 whole entry): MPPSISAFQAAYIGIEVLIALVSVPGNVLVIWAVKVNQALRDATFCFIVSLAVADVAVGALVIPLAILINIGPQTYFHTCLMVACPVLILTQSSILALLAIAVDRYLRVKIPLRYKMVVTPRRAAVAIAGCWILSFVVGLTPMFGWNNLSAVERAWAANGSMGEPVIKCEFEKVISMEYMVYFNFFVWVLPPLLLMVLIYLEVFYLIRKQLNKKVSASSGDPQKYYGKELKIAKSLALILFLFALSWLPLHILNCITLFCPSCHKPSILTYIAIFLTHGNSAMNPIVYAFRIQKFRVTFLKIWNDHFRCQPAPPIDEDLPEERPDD
In words: Displacement of […] from human adenosine A1 receptor expressed in CHO cells by scintillation counting. It counts as cell-based. Summed up:
(§1)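 Equilibrium competition in 50 mM Tris HCl pH 7.4 with 0.8 IU/mL adenosine deaminase and 1.6 nM [3H]DPCPX. Increasing ligand concentrations ± 10 μM PD81,723. CHO-hA1 membranes (10 μg protein) incubated 1 h at 25 °C. GF/B filtration, scintillation counting. Nonspecific binding defined with 10 μM CPA. High- and low-affinity Ki taken from biphasic curves.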

Test [2] addresses T1, Adenosine receptor A1. Kind of test: Agonist activity at human adenosine A1 receptor expressed in CHO cells assessed as [35S]GTPgammaS binding by scintillation counting in presence of 10 uM allosteric modulator PD-81723. It counts as functional, cell-based. In outline:
(§2)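 CHO-hA1 membranes (5 μg protein) preincubated 30 min at 25 °C in 50 mM Tris, 100 mM NaCl, 10 mM MgCl, pH 7.4 with 3 μM GDP and a concentration range of agonist, with or without 10 μM PD81,723. 0.3 nM (final) [35S]GTPγS then added for 45 min at 25 °C. Filtration, washing, scintillation counting. Emax given as percent of maximal stimulation by the reference agonist. Control and PD81,723 pEC50 compared to give fold shift.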

Test [3] has as its target T1, Adenosine receptor A1. In words: Agonist activity at human adenosine A1 receptor expressed in CHO cells assessed as stimulation of ERK1/2 phosphorylation in presence of 10 uM allosteric modulator PD-81723. It counts as functional, cell-based. Summed up:
(§3)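 Intact CHO-hA1 cells seeded at 40 000/well. After 6 h, washed and serum-starved in DMEM for 14 h. Pretreated 30 min with 0.8 IU/mL adenosine deaminase, then stimulated 5 min with compound ± 10 μM PD81,723. Lysed; phospho-ERK1/2 read by AlphaScreen SureFire after ≥3 h dark incubation at room temperature. Emax given as percent of the reference agonist. Mean ± SEM of ≥3 experiments. Fold shift in pEC50 versus control.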

The target of test [4] is T2, Adenosine receptor A1 (Homo sapiens) (UniProt P30542).
T2 sequence (whole entry): T1 sequence (P30542 whole entry)
Kind of test: Displacement of [3H]CCPA from human adenosine A1 receptor expressed in CHO cells by scintillation counting relative to control. It counts as cell-based. Summed up:
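Filtration and scintillation counting. Nonspecific binding defined with 10 μM CPA. pKi and maximal displacement given as percent of specific binding. pKi compared by one-way ANOVA with Bonferroni test.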

For test [5], the target named is T2, Adenosine receptor A1 (Homo sapiens). In words: Agonist activity at human adenosine A1 receptor expressed in CHO cells assessed as stimulation of ERK1/2 phosphorylation in presence of 10 uM allosteric modulator PD-81723 relative to control. Format: functional, cell-based. Summed up: as §3
For test [6] the target is unchanged. Kind of test: Displacement of […] from human adenosine A1 receptor expressed in CHO cells by scintillation counting relative to control. Format: cell-based. The arrangement: concentration or dose not given beside the values. Summed up:
as §1

The target of test [7] is T1, Adenosine receptor A1. In words: Agonist activity at human adenosine A1 receptor expressed in CHO cells assessed as stimulation of ERK1/2 phosphorylation. Format: functional, cell-based. In outline:
as §3

Test [8] deals with T1, Adenosine receptor A1. In words: Displacement of […] from human adenosine A1 receptor expressed in CHO cells by scintillation counting in presence of 10 uM allosteric modulator PD-81723. It counts as cell-based. In outline: as §1
Test [9] deals with T2, Adenosine receptor A1 (Homo sapiens). In words: Selectivity ratio of EC50 for human adenosine A1 receptor to EC50 for human adenosine A1 receptor in presence of 10 uM allosteric modulator PD-81723. In outline:
as §2

The target of test [10] is T1, Adenosine receptor A1. In words: Agonist activity at human adenosine A1 receptor expressed in CHO cells assessed as [35S]GTPgammaS binding by scintillation counting. Format: functional, cell-based. In outline:
as §2

In test [11] the target is T2, Adenosine receptor A1 (Homo sapiens). Kind of test: Agonist activity at human adenosine A1 receptor expressed in CHO cells assessed as [35S]GTPgammaS binding by scintillation counting relative to control. Format: functional, cell-based. Summed up: as §2
Test [12] shares this target. In words: Selectivity ratio of EC50 for human adenosine A1 receptor-mediated ERK1/2 phosphorylation to EC50 for human adenosine A1 receptor-mediated ERK1/2 phosphorylation in presence of 10 uM allosteric modulator PD-81723 assessed as. Summed up:
as §3

For test [13] the target is unchanged. In words: Agonist activity at human adenosine A1 receptor expressed in CHO cells assessed as stimulation of ERK1/2 phosphorylation relative to control. It counts as functional, cell-based. In outline: as §3
Test [14] shares this target. Kind of test: Agonist activity at human adenosine A1 receptor expressed in CHO cells assessed as [35S]GTPgammaS binding by scintillation counting in presence of 10 uM allosteric modulator PD-81723 relative to control. Format: functional, cell-based. In outline:
as §2

Test [15] addresses T1, Adenosine receptor A1. Kind of test: Enhancement of [3H]CCPA binding to human adenosine A1 receptor expressed in CHO cells by scintillation counting.
Test [16] addresses T1, Adenosine receptor A1. Kind of test: Displacement of […] from human adenosine A1 receptor expressed in CHO cells at low affinity site by scintillation counting. It counts as cell-based. In outline:
as §1

Test [17] deals with T1, Adenosine receptor A1. Kind of test: Displacement of […] from human adenosine A1 receptor expressed in CHO cells at high affinity site by scintillation counting. It counts as cell-based. Summed up: as §1

SMILES strings stand for the structures.

For the compound `Nc1sc2c(c1C(=O)c1ccc(Cl)c(Cl)c1)CCN(CCCCCOc1ccc(Nc3ncnc4c3ncn4[C@@H]3O[C@H](CO)[C@@H](O)[C@H]3O)cc1)C2`, the Ki in test [1] (read-out: Ki) was 219 nM; in test [1] (read-out: pKi (converted)), 214 nM; in test [8] (read-out: Ki), 114 nM; in [8] (read-out: pKi (converted)), 110 nM. In addition, the EC50 in test [2] (read-out: EC50) was 52 nM; in test [3] (read-out: EC50), 89 nM; in test [7] (read-out: EC50) it was 156 nM; in [7] (read-out: pEC50 (converted)), 151 nM; in test [10] (read-out: EC50), 273 nM; in [10] (read-out: pEC50 (converted)) it was 269 nM. The Emax in test [4] was 97%; in test [5] it was 131%; in test [11], 110%; in test [13], 114%; in test [14] it was 97%. The Activity in test [6] is 100%. Further, the Ratio EC50 in [9] worked out at 5.2; in test [12], 1.8.

For the compound `Nc1sc2c(c1C(=O)c1ccc(Cl)c(Cl)c1)CCN(CCCCCCCCCOc1ccc(Nc3ncnc4c3ncn4[C@@H]3O[C@H](CO)[C@@H](O)[C@H]3O)cc1)C2`, the Ki in test [1] (read-out: Ki) is 679 nM; in [1] (read-out: pKi (converted)), 661 nM; in test [8] (read-out: Ki) it was 651 nM. The EC50 was 181 nM in [2] (read-out: EC50); 178 nM in test [2] (read-out: pEC50 (converted)); 813 nM in test [3] (read-out: EC50); 692 nM in [3] (read-out: pEC50 (converted)); 1070 nM in test [7] (read-out: EC50); 955 nM in test [7] (read-out: pEC50 (converted)). The EC50 in test [10] (read-out: EC50) worked out at 390 nM. Further, the Emax in test [4] is 79%; in [5], 122%; in [11], 110%; in test [13], 123%; in test [14] it was 105%. This compound yielded an Activity in test [6] of 83%. Also, the results for the Ratio EC50 in test [9] and in test [12] were 2.2 and 1.3, respectively.

As to `Nc1sc2c(c1C(=O)c1ccc(Cl)c(Cl)c1)CCN(CCCCCCCCCCOc1ccc(Nc3ncnc4c3ncn4[C@@H]3O[C@H](CO)[C@@H](O)[C@H]3O)cc1)C2`, the Ki in test [1] (read-out: Ki) was 1470 nM; in [1] (read-out: pKi (converted)) it was 1260 nM; in test [8] (read-out: Ki), 1360 nM; in [8] (read-out: pKi (converted)), 1290 nM. Besides, the Activity in test [6] is 55%.

As for `Nc1sc2c(c1C(=O)c1ccc(Cl)c(Cl)c1)CCN(CCOc1ccc([N+](=O)[O-])cc1)C2`, the maximum response (Emax) in test [4] was determined as 250%. Besides, in test [15], the EC50 is 8500 nM.

`Nc1sc2c(c1C(=O)c1ccc(Cl)c(Cl)c1)CCN(CCCCCOc1ccc([N+](=O)[O-])cc1)C2` yielded an Emax in [4] of 185%. Moreover, the EC50 in test [15] is 5200 nM.

`COc1ccc(Nc2ncnc3c2ncn3[C@@H]2O[C@H](CO)[C@@H](O)[C@H]2O)cc1`: the Ki is 842 nM in [1] (read-out: Ki); 832 nM in test [1] (read-out: pKi (converted)); 1990 nM in test [16] (read-out: Ki); 1860 nM in [16] (read-out: pKi (converted)); 195 nM in test [8] (read-out: Ki); 191 nM in test [8] (read-out: pKi (converted)). Besides, the figures for the Ki in [17] (read-out: Ki) and in [17] (read-out: pKi (converted)) were 71 nM and 42.7 nM, respectively. The EC50 in test [2] (read-out: EC50) was 29 nM; in test [2] (read-out: pEC50 (converted)) it was 30.2 nM; in test [3] (read-out: EC50), 5 nM; in test [7] (read-out: EC50), 22 nM; in test [7] (read-out: pEC50 (converted)), 20.9 nM; in test [10] (read-out: EC50), 142 nM. The EC50 in test [10] (read-out: pEC50 (converted)) is 123 nM. Besides, the maximal effect (Emax) was 100% in test [4]; 131% in [5]; 100% in test [11]; 100% in [13]; 91% in test [14]. This compound also gave an Activity in [6] of 100%. Also, the values for the Ratio EC50 in test [9] and in [12] were 4.9 and 4.4, respectively.

Turning to `Nc1sc2c(c1C(=O)c1ccc(Cl)c(Cl)c1)CCN(CCCOc1ccc(Nc3ncnc4c3ncn4[C@@H]3O[C@H](CO)[C@@H](O)[C@H]3O)cc1)C2`, the Ki is 439 nM in test [1] (read-out: Ki), 417 nM in test [1] (read-out: pKi (converted)), 268 nM in test [8] (read-out: Ki) and 245 nM in test [8] (read-out: pKi (converted)). The compound also yielded an Activity in test [6] of 100%.

Compound `Nc1sc2c(c1C(=O)c1ccc(Cl)c(Cl)c1)CCN(CCCOc1ccc([N+](=O)[O-])cc1)C2` returned a maximal effect (Emax) in test [4] of 204%. In addition, the EC50 in test [15] stood at 3700 nM.

Turning to `Nc1sc2c(c1C(=O)c1ccc(Cl)c(Cl)c1)CCN(CCCCCCCCOc1ccc(Nc3ncnc4c3ncn4[C@@H]3O[C@H](CO)[C@@H](O)[C@H]3O)cc1)C2`, the Ki was 836 nM in test [1] (read-out: Ki), 776 nM in [1] (read-out: pKi (converted)), 591 nM in test [8] (read-out: Ki) and 457 nM in [8] (read-out: pKi (converted)). The compound also showed an Activity in test [6] of 65%.

For the compound `Nc1sc2c(c1C(=O)c1ccc(Cl)c(Cl)c1)CCN(CCCCCCOc1ccc(Nc3ncnc4c3ncn4[C@@H]3O[C@H](CO)[C@@H](O)[C@H]3O)cc1)C2`, the Ki was 419 nM in test [1] (read-out: Ki), 479 nM in test [1] (read-out: pKi (converted)), 288 nM in test [8] (read-out: Ki) and 275 nM in test [8] (read-out: pKi (converted)). The compound further returned an Activity in test [6] of 103%.

`Nc1sc2c(c1C(=O)c1ccc(Cl)c(Cl)c1)CCN(CCCCOc1ccc(Nc3ncnc4c3ncn4[C@@H]3O[C@H](CO)[C@@H](O)[C@H]3O)cc1)C2`: the values for the Ki in test [1] (read-out: Ki) and in test [8] (read-out: Ki) were 618 nM and 313 nM, respectively. For the same compound, the Activity in test [6] was found to be 100%.

For the compound `Nc1sc2c(c1C(=O)c1ccc(Cl)c(Cl)c1)CCN(CCOc1ccc(Nc3ncnc4c3ncn4[C@@H]3O[C@H](CO)[C@@H](O)[C@H]3O)cc1)C2`, the Ki in [1] (read-out: Ki) is 751 nM; in [1] (read-out: pKi (converted)) it was 741 nM; in test [8] (read-out: Ki), 469 nM. The compound further showed an Activity in test [6] of 100%.

As for `Cc1sc(N)c(C(=O)c2cccc(C(F)(F)F)c2)c1C`, in test [4], the Emax was 140%.

With `Nc1sc2c(c1C(=O)c1ccc(Cl)c(Cl)c1)CCN(CCCCCCCOc1ccc(Nc3ncnc4c3ncn4[C@@H]3O[C@H](CO)[C@@H](O)[C@H]3O)cc1)C2`, the Ki in [1] (read-out: Ki) was 450 nM; in [8] (read-out: Ki), 347 nM. In test [6], the Activity is 91%.
